# Reference: ChEMBL document CHEMBL5715946 (Chem Biol, 2010)
# The source made the active and inactive calls. The calls are words filed in the database; no cut-off is given here.
# Assays:
# Rattus norvegicus = species: Rattus norvegicus; experiment: Binding affinity to rat 6His-tagged VILIP3 expressed in Escherichia coli BL21 (DE3) at 400 nM incubated for 6 hrs using labelled compound by scintillation proximity assay
# How it was run: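 Scintillation proximity assay: 6His-tagged protein (hMIF, rat GST Ya or rat VILIP3) captured on copper His-tag SPA beads with [3H]-BTZO-1; emitted light counted on a microplate scintillation counter. Mean of n = 2.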
# [1] = target: Macrophage migration inhibitory factor (Rattus norvegicus) (UniProt P30904); experiment: Inhibition of MIF tautomerase activity in rat H9c2 cells at 30 uM using L-dopachrome carboxy-methyl ester as substrate incubated for 6 hrs under serum-free medium by spectrophotometry relative to control; assay type: cell-based
# Chain of Macrophage migration inhibitory factor (Rattus norvegicus) (P30904 2-115 limits assumed): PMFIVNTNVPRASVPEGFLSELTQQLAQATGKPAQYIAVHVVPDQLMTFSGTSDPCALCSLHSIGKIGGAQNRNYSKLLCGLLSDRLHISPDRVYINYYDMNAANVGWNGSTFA
# How it was run: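 H9c2 cells exposed to 30 μM compound for 6 hr; MIF tautomerase activity then measured in cell lysate.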
# [2] = target: T1, Macrophage migration inhibitory factor (Homo sapiens) (UniProt P14174); experiment: Binding affinity to BTZO-12 sensor chip immobilized recombinant human C-terminal His-tagged MIF expressed in Escherichia coli BL21 (DE3) by SPR analysis
# T1 sequence (whole entry): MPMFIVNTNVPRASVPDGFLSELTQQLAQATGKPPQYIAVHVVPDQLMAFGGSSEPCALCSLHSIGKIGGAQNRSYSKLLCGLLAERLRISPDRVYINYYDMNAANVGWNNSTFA
# How it was run: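 Sensor chip carrying immobilized BTZO-12; MIF (wild type or point mutants) passed over it and specific binding monitored by surface plasmon resonance.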
# [3] = Upregulation of glutathione S-transferase Ya subunit gene expression in serum-deprived neonatal Wistar rat cardiomyocyte at 0.37 uM incubated for 21 hrs by microarray analysis relative to control; assay type: functional, Cardiac muscle cell
# How it was run: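 Primary neonatal rat cardiomyocytes, isolated by proteinase digestion with preplating to deplete nonmyocytes, cultured in serum-free medium with or without 0.37 μM compound for 21 hr. Total RNA was recovered and global expression profiled on an Affymetrix GeneChip rat genome U34A array (about 7000 known genes). Change is relative to untreated cells.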
# Cardiac muscle cell = experiment: Potency index, ratio of trolox MEC1.5 to test compound MEC1.5 for cytoprotective activity against serum deprivation-induced neonatal Wistar rat cardiomyocyte death; assay type: functional
# [4] = Reduction in MIF mRNA expression in rat H9c2 cells transfected with MIF siRNA at 3 uM measured after 24 hrs RT-qPCR analysis relative to control; assay type: functional; set-up: scale not given: the % may be the effect or the level left
# How it was run: (§1)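 H9c2 cells transfected with 100 nM rat MIF siRNA or negative-control siRNA using Oligofectamine in Opti-MEM, then treated with 3 μM compound for 24 hr. MIF mRNA by real-time qPCR; MIF protein in cell lysate and medium by ELISA. Mean ± SD, n = 3.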
# [5] = system: Antioxidant response element; experiment: Induction of ARE-mediated HO-1 mRNA expression in MIF siRNA transfected rat H9c2 cells at 3 uM measured after 24 hrs in presence of rat MIF by RT-qPCR analysis; assay type: cell-based
# How it was run: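 H9c2 cells transfected with MIF siRNA or control siRNA (100 nM, Oligofectamine), then treated with 3 μM compound with or without 0.8 μM rMIF for 24 hr. GST Ya and HO-1 mRNA by real-time qPCR; mean ± SD, n = 3. MIF effect on drug efficacy tested by Aspin-Welch test.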
# [6] = Reduction in MIF expression in MIF siRNA transfected rat H9c2 cell culture medium at 3 uM measured after 24 hrs ELISA relative to control; assay type: functional; set-up: scale not given: the % may be the effect or the level left; how it was run: as §1
smiles,measurement,setting,value
O=c1nc(-c2ccccn2)sc2ccccc12 [BTZO-1],Activity,Rattus norvegicus,inactive
same,inhibition,[1],20%
same,Activity,[2],Active
same,fold change (FC),[3],12
same,Ratio,Cardiac muscle cell,10000
same,Activity,[4],~80%
same,Activity,[5],Active
same,Activity,[6],~75%
